Laboratory results reported in ChEMBL document CHEMBL1127482 (J Med Chem, 1994).
*1 amine or outer side, *2 acyl side, *3 side chain or, on linkers, in order; H or OH if unused. Where a SMILES comes first, the peptide text is derived from it. Bridges are numbered along the chain shown (N, C = ends). X1 = O=C(CC1(S[*:2])CCCCC1)[*:1]

Experiments:
Integrin alpha-5/beta-1 = Integrin alpha-5/beta-1 (Homo sapiens, UniProt P05556+P08648); test: Binding affinity against integrin alpha5-beta1 in enzyme linked immunosorbent assay (ELISA); type: protein-complex assay
Integrin alpha-V/beta-5 = Integrin alpha-V/beta-5 (Homo sapiens, UniProt P06756+P18084); test: Binding affinity against integrin alpha V-beta5 in enzyme linked immunosorbent assay (ELISA); type: protein-complex assay
In short: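 It is added to wells coated with human vitronectin in 0.1 M carbonate, pH 9.6, with 10-fold serial peptide dilutions for 3 h at room temperature. Detection uses rabbit anti-VnR, HRP anti-rabbit IgG and o-phenylenediamine/H2O2.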

[1] = molecular target: Integrin alpha-IIb/beta-3 (Homo sapiens, UniProt P05106+P08514); test: Binding affinity against integrin alpha 2b-beta 3 in enzyme linked immunosorbent assay (ELISA); type: protein-complex assay
In short: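 Purified human platelet αIIbβ3 (from outdated platelets, octyl glucoside extract) in TBS with 20 mM octyl glucoside, 2 mM MgCl2 and 2 mM CaCl2 binds to plate-coated human fibrinogen (10 µg/mL in TBS) with 10-fold serial peptide dilutions for 3 h at room temperature. Bound receptor is detected with rabbit anti-αIIbβ3, then HRP anti-rabbit IgG, with o-phenylenediamine/H2O2 at pH 5.0. IC50 is reported.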

Homo sapiens = species: Homo sapiens; test: Inhibition of 10 uM ADP induced platelet aggregation in human platelet rich citreated plasma (PRP); type: functional
In short: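 Aggregation is read as the increase in light transmission in an aggregometer, with platelets used within 3 h of collection. IC50 comes from regression of dose-response curves for inhibition of maximal aggregation, adjusted against a standard run in each experiment.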

Sequence of Integrin alpha-V/beta-5 (P06756 31-889 limits assumed): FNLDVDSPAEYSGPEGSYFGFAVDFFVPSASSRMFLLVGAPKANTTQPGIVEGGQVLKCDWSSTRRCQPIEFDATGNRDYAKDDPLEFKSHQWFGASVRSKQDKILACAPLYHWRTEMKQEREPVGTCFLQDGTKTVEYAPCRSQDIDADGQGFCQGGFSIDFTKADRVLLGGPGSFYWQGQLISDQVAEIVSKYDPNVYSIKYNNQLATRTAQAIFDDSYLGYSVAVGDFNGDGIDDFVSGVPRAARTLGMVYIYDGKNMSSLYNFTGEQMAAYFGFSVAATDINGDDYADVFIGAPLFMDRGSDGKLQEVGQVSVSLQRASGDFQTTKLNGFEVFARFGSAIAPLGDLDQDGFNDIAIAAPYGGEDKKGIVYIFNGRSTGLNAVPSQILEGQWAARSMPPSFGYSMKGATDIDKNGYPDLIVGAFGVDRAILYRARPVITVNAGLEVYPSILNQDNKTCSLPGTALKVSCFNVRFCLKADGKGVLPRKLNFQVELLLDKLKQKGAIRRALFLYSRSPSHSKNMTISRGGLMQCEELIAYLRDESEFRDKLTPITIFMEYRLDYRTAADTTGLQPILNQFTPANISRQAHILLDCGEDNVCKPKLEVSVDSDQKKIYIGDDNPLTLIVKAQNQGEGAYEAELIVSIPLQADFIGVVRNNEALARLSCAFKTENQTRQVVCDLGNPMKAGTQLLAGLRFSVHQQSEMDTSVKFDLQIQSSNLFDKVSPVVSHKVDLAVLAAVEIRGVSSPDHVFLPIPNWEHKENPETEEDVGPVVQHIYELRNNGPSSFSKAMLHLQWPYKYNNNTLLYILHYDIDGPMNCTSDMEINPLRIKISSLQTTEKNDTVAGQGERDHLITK
Sequence of Integrin alpha-V/beta-5 (P06756 891-1048 limits assumed): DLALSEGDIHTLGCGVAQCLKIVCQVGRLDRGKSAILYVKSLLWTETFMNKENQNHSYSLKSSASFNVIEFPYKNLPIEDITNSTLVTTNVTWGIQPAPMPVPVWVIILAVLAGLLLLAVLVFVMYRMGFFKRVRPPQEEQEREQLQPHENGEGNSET
Sequence of Integrin alpha-V/beta-5 (P18084 24-799 limits assumed): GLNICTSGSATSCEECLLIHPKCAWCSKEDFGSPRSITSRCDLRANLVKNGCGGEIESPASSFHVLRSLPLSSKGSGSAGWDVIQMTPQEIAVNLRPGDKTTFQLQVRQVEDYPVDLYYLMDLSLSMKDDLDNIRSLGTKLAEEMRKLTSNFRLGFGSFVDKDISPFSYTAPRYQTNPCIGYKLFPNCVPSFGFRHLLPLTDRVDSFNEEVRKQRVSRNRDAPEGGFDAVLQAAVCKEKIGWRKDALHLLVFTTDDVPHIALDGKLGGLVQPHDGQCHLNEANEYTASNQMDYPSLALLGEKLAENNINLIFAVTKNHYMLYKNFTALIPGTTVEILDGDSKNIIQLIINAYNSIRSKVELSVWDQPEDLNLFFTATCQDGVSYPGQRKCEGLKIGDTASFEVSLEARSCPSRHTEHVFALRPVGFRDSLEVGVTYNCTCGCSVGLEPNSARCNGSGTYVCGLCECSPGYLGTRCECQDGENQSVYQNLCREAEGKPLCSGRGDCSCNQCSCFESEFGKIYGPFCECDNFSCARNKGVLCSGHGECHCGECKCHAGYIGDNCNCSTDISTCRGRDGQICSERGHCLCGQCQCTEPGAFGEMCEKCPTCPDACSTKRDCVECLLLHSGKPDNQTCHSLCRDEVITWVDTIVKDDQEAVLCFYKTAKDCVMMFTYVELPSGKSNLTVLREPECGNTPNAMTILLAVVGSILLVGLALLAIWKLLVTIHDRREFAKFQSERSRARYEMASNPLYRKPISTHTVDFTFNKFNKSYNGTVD
Sequence of Integrin alpha-5/beta-1 (P05556 21-798 limits assumed): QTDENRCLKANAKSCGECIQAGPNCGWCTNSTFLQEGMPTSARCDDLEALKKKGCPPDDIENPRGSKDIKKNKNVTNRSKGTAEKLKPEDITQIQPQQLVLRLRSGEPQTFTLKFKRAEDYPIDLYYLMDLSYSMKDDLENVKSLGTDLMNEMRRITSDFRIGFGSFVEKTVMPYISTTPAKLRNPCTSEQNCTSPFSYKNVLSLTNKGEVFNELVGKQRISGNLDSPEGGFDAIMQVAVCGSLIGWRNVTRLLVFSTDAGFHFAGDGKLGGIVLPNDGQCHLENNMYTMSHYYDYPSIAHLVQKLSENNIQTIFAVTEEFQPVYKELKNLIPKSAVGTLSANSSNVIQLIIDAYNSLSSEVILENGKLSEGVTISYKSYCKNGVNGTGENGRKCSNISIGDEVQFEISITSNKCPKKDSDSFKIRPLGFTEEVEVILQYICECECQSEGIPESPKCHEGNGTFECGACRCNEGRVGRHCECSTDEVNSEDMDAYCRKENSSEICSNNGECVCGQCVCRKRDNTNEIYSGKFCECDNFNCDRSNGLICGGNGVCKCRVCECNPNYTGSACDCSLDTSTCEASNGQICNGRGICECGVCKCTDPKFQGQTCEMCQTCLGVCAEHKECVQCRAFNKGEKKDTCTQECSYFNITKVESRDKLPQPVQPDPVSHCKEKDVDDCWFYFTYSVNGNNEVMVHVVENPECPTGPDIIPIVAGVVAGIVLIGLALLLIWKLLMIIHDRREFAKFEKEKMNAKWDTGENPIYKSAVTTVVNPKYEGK
Sequence of Integrin alpha-5/beta-1 (P08648 42-894 limits assumed): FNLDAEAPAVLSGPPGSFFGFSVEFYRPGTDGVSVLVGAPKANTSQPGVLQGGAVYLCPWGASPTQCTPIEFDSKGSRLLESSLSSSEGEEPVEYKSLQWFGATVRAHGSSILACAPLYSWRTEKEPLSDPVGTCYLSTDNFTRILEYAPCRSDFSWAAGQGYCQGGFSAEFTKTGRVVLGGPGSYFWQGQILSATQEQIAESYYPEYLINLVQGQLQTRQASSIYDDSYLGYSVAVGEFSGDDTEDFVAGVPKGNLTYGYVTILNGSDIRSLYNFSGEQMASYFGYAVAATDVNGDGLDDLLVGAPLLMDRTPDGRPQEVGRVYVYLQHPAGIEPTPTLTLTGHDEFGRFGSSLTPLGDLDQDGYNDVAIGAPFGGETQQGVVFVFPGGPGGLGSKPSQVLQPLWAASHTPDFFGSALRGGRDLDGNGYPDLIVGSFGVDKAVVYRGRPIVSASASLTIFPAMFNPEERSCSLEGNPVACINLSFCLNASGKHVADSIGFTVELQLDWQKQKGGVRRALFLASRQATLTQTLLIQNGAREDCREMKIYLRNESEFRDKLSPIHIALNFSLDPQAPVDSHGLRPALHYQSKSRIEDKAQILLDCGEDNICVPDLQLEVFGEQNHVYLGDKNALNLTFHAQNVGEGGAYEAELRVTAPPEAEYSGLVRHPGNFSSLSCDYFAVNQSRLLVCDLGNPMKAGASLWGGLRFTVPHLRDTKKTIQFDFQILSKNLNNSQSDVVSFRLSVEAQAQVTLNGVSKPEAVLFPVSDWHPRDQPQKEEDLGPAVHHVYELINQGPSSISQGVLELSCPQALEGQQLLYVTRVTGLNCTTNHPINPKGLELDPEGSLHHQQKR
Sequence of Integrin alpha-5/beta-1 (P08648 895-1049 limits assumed): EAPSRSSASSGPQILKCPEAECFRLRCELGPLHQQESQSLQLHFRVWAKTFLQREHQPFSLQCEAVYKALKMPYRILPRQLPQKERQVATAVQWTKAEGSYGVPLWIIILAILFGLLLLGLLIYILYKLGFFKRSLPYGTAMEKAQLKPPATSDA

| SMILES | IC50 (Integrin alpha-5/beta-1) [nM] | IC50 (Integrin alpha-V/beta-5) [nM] | IC50 [1] [nM] | IC50 (Homo sapiens) [nM] |
| --- | --- | --- | --- | --- |
| CCCCOc1ccc(C[C@@H]2NC(=O)[C@H](CC(=O)O)NC(=O)CNC(=O)[C@H](CCCNC(=N)N)NC(=O)[C@@H]3CCCN3C(=O)[C@H]([C@@H](C)CC)NC(=O)[C@@H](NC(C)=O)CSSC[C@@H](C(N)=O)NC(=O)[C@H](CCCNC(=N)N)NC2=O)cc1 | 6000 | > 10000 | 16 |  |
| N=C(N)NCCC[C@H](NC(=O)[C@@H]1CSSC2(CCCCC2)[C@H](NC(=O)[C@@H](N)CCCNC(=N)N)C(=O)NCC(=O)N[C@@H](Cc2c[nH]cn2)C(=O)N[C@@H](CCCNC(=N)N)C(=O)NCC(=O)N[C@@H](CC(=O)O)C(=O)N[C@@H](Cc2ccc(I)cc2)C(=O)N[C@@H](CCCNC(=N)N)C(=O)N1)C(=O)O | 4190 | 4030 | 10 |  |
| CC[C@H](C)[C@@H]1NC(=O)[C@@H](NC(C)=O)CSSC[C@@H](C(N)=O)NC(=O)[C@H](CCCN=C(N)N)NC(=O)[C@H](Cc2ccc([N+](=O)[O-])cc2)NC(=O)[C@H](CC(=O)O)NC(=O)CNC(=O)[C@H](CCCN=C(N)N)NC(=O)[C@@H]2CCCN2C1=O | 1200 | 4300 | 430 | 210 |
| COc1ccc(C[C@@H]2NC(=O)[C@H](CC(=O)O)NC(=O)CNC(=O)[C@H](CCCNC(=N)N)NC(=O)[C@H](Cc3c[nH]cn3)NC(=O)CNC(=O)[C@@H](NC(=O)[C@@H](N)CCCNC(=N)N)C3(CCCCC3)SSC[C@@H](C(=O)N[C@@H](CCCNC(=N)N)C(=O)O)NC(=O)[C@H](CCCNC(=N)N)NC2=O)cc1 | 980 | 1050 | 20 |  |
| N=C(N)NCCC[C@H](NC(=O)[C@@H]1CSSC2(CCCCC2)[C@H](NC(=O)[C@@H](N)CCCNC(=N)N)C(=O)NCC(=O)N[C@@H](Cc2c[nH]cn2)C(=O)N[C@@H](CCCNC(=N)N)C(=O)NCC(=O)N[C@@H](CC(=O)O)C(=O)N[C@@H](Cc2ccc(Cl)cc2)C(=O)N[C@@H](CCCNC(=N)N)C(=O)N1)C(=O)O | 870 | 15300 |  | 730 |
| CC(C)C[C@@H]1NC(=O)[C@H](CC(=O)O)NC(=O)CNC(=O)[C@H](CCCNC(=N)N)NC(=O)[C@H](Cc2c[nH]cn2)NC(=O)CNC(=O)[C@@H](NC(=O)[C@@H](N)CCCNC(=N)N)C(C)(C)SSC[C@@H](C(=O)N[C@@H](CCCNC(=N)N)C(=O)O)NC(=O)[C@H](CCCNC(=N)N)NC1=O |  | 4930 | 40 | 9600 |
| CC(C)C[C@@H]1NC(=O)[C@H](CC(=O)O)NC(=O)CNC(=O)[C@H](CCCNC(=N)N)NC(=O)[C@H](Cc2c[nH]cn2)NC(=O)CNC(=O)[C@@H](NC(=O)[C@@H](N)CCCNC(=N)N)C2(CCCCC2)SSC[C@@H](C(=O)N[C@@H](CCCNC(=N)N)C(=O)O)NC(=O)[C@H](CCCNC(=N)N)NC1=O |  | 1580 | 400 | 3000 |
| CC[C@H](C)[C@@H]1NC(=O)[C@@H](NC(C)=O)CSSC[C@@H](C(N)=O)NC(=O)[C@H](CCCNC(=N)N)NC(=O)[C@H](Cc2ccc(O)cc2)NC(=O)[C@H](CC(=O)O)NC(=O)CNC(=O)[C@H](CCCNC(=N)N)NC(=O)[C@@H]2CCCN2C1=O (Ac-CIPRGDYRC-NH2; disulfide 1-9) | 4500 | > 10000 | 3 |  |
| CCCCOc1ccc(C[C@@H]2NC(=O)[C@H](CC(=O)O)NC(=O)CNC(=O)[C@H](CCCNC(=N)N)NC(=O)[C@H](Cc3c[nH]cn3)NC(=O)CNC(=O)[C@@H](NC(=O)[C@@H](N)CCCNC(=N)N)C3(CCCCC3)SSC[C@@H](C(=O)N[C@@H](CCCNC(=N)N)C(=O)O)NC(=O)[C@H](CCCNC(=N)N)NC2=O)cc1 |  |  | 30 | 350 |

Further compounds by falling IC50 [1], results first:

| IC50 (Integrin alpha-5/beta-1) [nM] | IC50 (Integrin alpha-V/beta-5) [nM] | IC50 [1] [nM] | IC50 (Homo sapiens) [nM] | SMILES |
| --- | --- | --- | --- | --- |
|  | 10000 | 150 | 4100 | CC(C)C[C@@H]1NC(=O)[C@H](CC(=O)O)NC(=O)CNC(=O)[C@H](CCCNC(=N)N)NC(=O)[C@H](Cc2c[nH]cn2)NC(=O)CNC(=O)[C@H](NC(=O)[C@@H](N)CCCNC(=N)N)C(C)(C)SSC[C@@H](C(=O)N[C@@H](CCCNC(=N)N)C(=O)O)NC(=O)[C@H](CCCNC(=N)N)NC1=O |
|  |  | 70 | 440 | COc1ccc(C[C@@H]2NC(=O)[C@H](CC(=O)O)NC(=O)CNC(=O)[C@H](CCCN=C(N)N)NC(=O)[C@H](Cc3c[nH]cn3)NC(=O)[C@H](CCCN=C(N)N)NC(=O)[C@@H](NC(=O)[C@@H](N)CCCN=C(N)N)C3(CCCCC3)SSC[C@@H](C(=O)N[C@@H](CCCN=C(N)N)C(=O)O)NC(=O)[C@H](CCCN=C(N)N)NC2=O)cc1 |
| 7720 |  | 70 | 440 | NC(N)=NCCC[C@H](NC(=O)[C@@H]1CSSC2(CCCCC2)[C@H](NC(=O)[C@@H](N)CCCN=C(N)N)C(=O)NCC(=O)N[C@@H](Cc2c[nH]cn2)C(=O)N[C@@H](CCCN=C(N)N)C(=O)NCC(=O)N[C@@H](CC(=O)O)C(=O)N[C@@H](Cc2ccc3ccccc3c2)C(=O)N[C@@H](CCCN=C(N)N)C(=O)N1)C(=O)O |
|  |  | 40 | 620 | NC(N)=NCCC[C@H](NC(=O)[C@@H]1CSSC2(CCCCC2)[C@H](NC(=O)[C@@H](N)CCCN=C(N)N)C(=O)NCC(=O)N[C@@H](Cc2c[nH]cn2)C(=O)N[C@@H](CCCN=C(N)N)C(=O)NCC(=O)N[C@@H](CC(=O)O)C(=O)N[C@@H](Cc2ccccc2)C(=O)N[C@@H](CCCN=C(N)N)C(=O)N1)C(=O)O |
|  | 340 | 30 | 4100 | CC(C)C[C@@H]1NC(=O)[C@H](CC(=O)O)NC(=O)CNC(=O)[C@H](CCCNC(=N)N)NC(=O)[C@H](Cc2c[nH]cn2)NC(=O)CNC(=O)[C@@H](NC(=O)[C@@H](N)CCCNC(=N)N)C2(CCCC2)SSC[C@@H](C(=O)N[C@@H](CCCNC(=N)N)C(=O)O)NC(=O)[C@H](CCCNC(=N)N)NC1=O |
|  |  | 20 | 680 | NC(N)=NCCC[C@H](NC(=O)[C@@H]1CSSC2(CCCCC2)[C@H](NC(=O)[C@@H](N)CCCN=C(N)N)C(=O)NCC(=O)N[C@@H](Cc2c[nH]cn2)C(=O)N[C@@H](CCCN=C(N)N)C(=O)NCC(=O)N[C@@H](CC(=O)O)C(=O)N[C@@H](c2ccccc2)C(=O)N[C@@H](CCCN=C(N)N)C(=O)N1)C(=O)O |
|  | 10000 | 20 | 5900 | CC(C)C[C@@H]1NC(=O)[C@H](CC(=O)O)NC(=O)CNC(=O)[C@H](CCCNC(=N)N)NC(=O)[C@H](Cc2c[nH]cn2)NC(=O)CNC(=O)CC2(CCCCC2)SSC[C@@H](C(=O)N[C@@H](C)C(=O)O)NC(=O)[C@H](CCCNC(=N)N)NC1=O (GHRGDLRCA-OH; linker N-8 via X1) |
|  | 4800 | 17 | 840 | CC(=O)N[C@H]1CSSC[C@@H](C(N)=O)NC(=O)[C@H](CCCN=C(N)N)NC(=O)[C@H](Cc2ccc([N+](=O)[O-])cc2)NC(=O)[C@H](CC(=O)O)NC(=O)CNC(=O)[C@H](CCCN=C(N)N)NC(=O)[C@@H]2CCCN2C(=O)[C@H](CC(N)=O)NC1=O |
| 10000 | 8400 | 4 | 220 | CCOc1ccc(C[C@@H]2NC(=O)[C@H](CC(=O)O)NC(=O)CNC(=O)[C@H](CCCN=C(N)N)NC(=O)[C@@H]3CCCN3C(=O)[C@H](CC(N)=O)NC(=O)[C@@H](NC(C)=O)CSSC[C@@H](C(N)=O)NC(=O)[C@H](CCCN=C(N)N)NC2=O)cc1 |
|  |  | 2 | 280 | CC[C@H](C)[C@@H]1NC(=O)[C@H](NC(C)=O)C(C)(C)SSC[C@@H](C(N)=O)NC(=O)[C@H](CCCNC(=N)N)NC(=O)[C@H](Cc2ccc(OC)cc2)NC(=O)[C@H](CC(=O)O)NC(=O)CNC(=O)[C@H](CCCNC(=N)N)NC(=O)[C@@H]2CCCN2C1=O |
